55 sequences from the array DNA melting data of Ke et al. (doi:10.1101/2024.01.08.574731) can be followed below.

Data set [1] is described as follows: melting temperature; fluorescence melt of hairpins on a sequencing array, two-state fit, raised by 9.35 °C to match UV melts. The settings on record: sodium 0.088 M. In short, it runs like this:
(§1)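 With Cy3 and quencher oligos annealed, library hairpins on a sequenced MiSeq flow cell were imaged for Cy3 fluorescence in 50 mM Na-HEPES pH 8.0, 25 mM NaCl, in 2.5 °C steps up to 60 °C. Melting temperature and folding enthalpy were derived from bootstrapped two-state fits of signals normalised to pre-quench Cy3 and to control constructs. Four replicates were combined by inverse variance, with fitted temperatures raised by 9.35 °C to match UV melts.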

Data set [2] can be described thus: folding enthalpy; higher = less favourable; fluorescence melt of hairpins on a sequencing array, two-state fit. Conditions: sodium 0.088 M. In short, it runs like this:
as §1

As to GATACGGGAAACCGTATC (((((((....))))))), the Tm in data set [1] was determined as 59.4 °C. For the same sequence, the folding enthalpy in data set [2] was -35.8 kcal/mol.

Turning to GACCGCGAAAGCGGAGTC ((((((....)))..))), in data set [1], the Tm was 40.6 °C. The folding enthalpy in data set [2] is -7.63 kcal/mol.

For the sequence GCGAAAGAAATTTCGC ((((((....)))))), in data set [1], the Tm came out at 55 °C. In data set [2], the folding enthalpy was -34 kcal/mol.

For GCAAGGCCGAAAGGCTGC (((..(((....)))))), the Tm in data set [1] is 51.6 °C. Besides, in data set [2], the folding enthalpy was -14.8 kcal/mol.

Regarding GCGACCGAAAGGTCACGC ((((((....)))..))), in data set [1], the Tm is 61.1 °C. In addition, the folding enthalpy in data set [2] was -16.9 kcal/mol.

With GGAACCGGAAACAGTTCC (((((.(....).))))), the Tm in data set [1] amounted to 40 °C. Besides, the folding enthalpy in data set [2] is -28.4 kcal/mol.

On to GATCGGTATTCCGATC ((((((....)))))), for which, in data set [1], the Tm was 58.4 °C. Further, in data set [2], the folding enthalpy was -42 kcal/mol.

Take CGTACACGGAAACGTACG (((..(((....)))))): the Tm in data set [1] amounted to 40.8 °C. The folding enthalpy in data set [2] is -25.7 kcal/mol.

Turning to GCTCCTGGAAACAGGAAC (.(((((....))))).), the Tm in data set [1] stood at 36.6 °C. Besides, the folding enthalpy in data set [2] is -19.3 kcal/mol.

Take GGATCCCGAAAGGGTTCC (((.(((....))).))): the Tm in data set [1] is 54.3 °C. For the same sequence, in data set [2], the folding enthalpy is -29.8 kcal/mol.

On to CGCAAGCGGAAACGCGCG (((..(((....)))))), for which, in data set [1], the Tm is 56.9 °C. Besides, in data set [2], the folding enthalpy is -22 kcal/mol.

With GGGCGCGAAAGCGAACCC ((((((....)))..))), the Tm in data set [1] worked out at 59.3 °C. Also, the folding enthalpy in data set [2] is -14 kcal/mol.

Turning to GTCCTTGAAAAAGGAC ((((((....)))))), the Tm in data set [1] was 56 °C. For the same sequence, in data set [2], the folding enthalpy is -33.2 kcal/mol.

In the case of GGTGGCGAAAGCCCTACC ((((((....)))..))), the Tm in data set [1] was determined as 36.1 °C. Besides, in data set [2], the folding enthalpy is -13.2 kcal/mol.

For the sequence CGATCCGGAAACGGGTCG (((.(((....))).))), in data set [1], the Tm came to 57.2 °C. The folding enthalpy in data set [2] is -38.8 kcal/mol.

As for GACAGCGGAAACGCTACC (..((((....))))..), in data set [1], the Tm was 24.2 °C. Further, the folding enthalpy in data set [2] was -11.1 kcal/mol.

Turning to GCAGCAGGAAACCACTGC ((((..(....)..)))), the Tm in data set [1] is 34.7 °C. For the same sequence, the folding enthalpy in data set [2] was -18.8 kcal/mol.

Consider GCACTCGAAAGAGCGTGC ((((((....)))..))), for which the Tm in data set [1] was determined as 43.2 °C. The folding enthalpy in data set [2] was -25.9 kcal/mol.

In the case of GTGCACCGAAAGGTCAC (((.(((....)))))), in data set [1], the Tm was determined as 52.5 °C. For the same sequence, the folding enthalpy in data set [2] is -26.3 kcal/mol.

GCAGGCTCGAAAGAGTGC (((..(((....)))))): the Tm in data set [1] came to 36.6 °C. Further, the folding enthalpy in data set [2] was -19.8 kcal/mol.

For GCGACAGCGAAAGCTCGC (((..(((....)))))), the Tm in data set [1] came to 46.7 °C. The folding enthalpy in data set [2] is -14.6 kcal/mol.

As for GCACGCGGAAACGTGTGC ((((.((....)).)))), in data set [1], the Tm came to 66.7 °C. The folding enthalpy in data set [2] is -46 kcal/mol.

With GCAAAATCGAAAGATTGC (((..(((....)))))), the Tm in data set [1] came out at 38.5 °C. Moreover, in data set [2], the folding enthalpy is -20.6 kcal/mol.

Consider GAAGACGGAAACGTCTTC (((((((....))))))), for which the Tm in data set [1] was 64.5 °C. The folding enthalpy in data set [2] was -41.5 kcal/mol.

Take GCTTTGCGAAAGCGCAGC (((..((....))..))): the Tm in data set [1] was determined as 38.7 °C. Also, the folding enthalpy in data set [2] was -11.8 kcal/mol.

GATATACGAAAGTAATC (((.(((....)))))): the Tm in data set [1] was found to be 23.8 °C. Besides, the folding enthalpy in data set [2] is -9.45 kcal/mol.

On to GCTGACCGAAAGGTAGC (((.(((....)))))), for which the Tm in data set [1] came out at 51.7 °C. Moreover, the folding enthalpy in data set [2] was -25.5 kcal/mol.

For the sequence GCCTGATCGAAAGATGGC (((..(((....)))))), the Tm in data set [1] came out at 41.9 °C. For the same sequence, in data set [2], the folding enthalpy is -25.2 kcal/mol.

GCATCCCGAAAGGGTTGC (((.(((....))).))): the Tm in data set [1] turned out to be 60.1 °C. For the same sequence, the folding enthalpy in data set [2] was -30.1 kcal/mol.

For the sequence GAATTAGGAAACTGATTC ((((.((....)).)))), the Tm in data set [1] turned out to be 33.7 °C. Also, the folding enthalpy in data set [2] is -19.8 kcal/mol.

Take GATCTCCCTCGAGATC ((((((....)))))): the Tm in data set [1] was 51.7 °C. In addition, the folding enthalpy in data set [2] was -41.1 kcal/mol.

In the case of GCTTAGCGAAAGCTGAGC (((.(((....))).))), the Tm in data set [1] came out at 57.6 °C. In addition, the folding enthalpy in data set [2] is -45.6 kcal/mol.

In the case of GATCGTCACACGATC ((((((...)))))), the Tm in data set [1] worked out at 57 °C. In addition, the folding enthalpy in data set [2] is -37.8 kcal/mol.

As to GATCGATGACTCGATC ((((((....)))))), the Tm in data set [1] was found to be 49.5 °C. Also, the folding enthalpy in data set [2] was -30.5 kcal/mol.

With GGTAACGAAAGTTACACC ((((((....)))..))), the Tm in data set [1] was determined as 43.5 °C. In addition, the folding enthalpy in data set [2] is -13.9 kcal/mol.

GATCACGCGCGTGATC ((((((....)))))): the Tm in data set [1] is 62.7 °C. In data set [2], the folding enthalpy was -62 kcal/mol.

On to GGTACCGGAAACGGTGTC (..((((....))))..), for which, in data set [1], the Tm amounted to 36.7 °C. Also, the folding enthalpy in data set [2] is -13.4 kcal/mol.

For the sequence GCTAAGCCGAAAGGCAGC (((..(((....)))))), the Tm in data set [1] amounted to 50 °C. Besides, the folding enthalpy in data set [2] is -18.6 kcal/mol.

In the case of GCGTAGCAACGC ((((....)))), in data set [1], the Tm came out at 61.4 °C. The folding enthalpy in data set [2] was -9.68 kcal/mol.

Consider GATCCCACCGGGGATC ((((((....)))))), for which the Tm in data set [1] was 63.7 °C. Also, the folding enthalpy in data set [2] was -32.3 kcal/mol.

Regarding GTCCAGCGAAAGCTTGAC (((.(((....))).))), the Tm in data set [1] is 49.1 °C. Moreover, the folding enthalpy in data set [2] is -26.2 kcal/mol.

On to GCGCAGCGAAAGCCGGGC ((.(.((....)).).)), for which the Tm in data set [1] was 41.2 °C. The folding enthalpy in data set [2] is -8.2 kcal/mol.

For the sequence GGCGGACGAAAGTCGGCC (((.(((....))).))), the Tm in data set [1] was 69.3 °C. The folding enthalpy in data set [2] was -39.2 kcal/mol.

Take GATGCACGAAAGTGTATC (((.(((....))).))): in data set [1], the Tm was 54.2 °C. For the same sequence, in data set [2], the folding enthalpy was -31.7 kcal/mol.

As to GCCCGACGAAAGTCAGGC (((.(((....))).))), in data set [1], the Tm came to 57.3 °C. In addition, the folding enthalpy in data set [2] was -31.8 kcal/mol.

As to GATCTCCAAGGAGATC ((((((....)))))), the Tm in data set [1] worked out at 55.7 °C. In addition, the folding enthalpy in data set [2] is -35 kcal/mol.

As to GTTACGCGAAAGCGAAC (((.(((....)))))), the Tm in data set [1] was 40 °C. For the same sequence, in data set [2], the folding enthalpy was -13.7 kcal/mol.

For the sequence GACGGCGAAAGCCGCGTC ((((((....)))..))), in data set [1], the Tm was determined as 50.9 °C. Besides, in data set [2], the folding enthalpy is -8.52 kcal/mol.

On to GTACGAGGAAACTCGCAC ((.((((....)))).)), for which the Tm in data set [1] was 42.4 °C. Besides, the folding enthalpy in data set [2] was -19.8 kcal/mol.

Regarding GAATGAGGAAACTCACTC ((.((((....)))).)), the Tm in data set [1] was 26 °C. In data set [2], the folding enthalpy is -11.2 kcal/mol.

As to GTTAGGAAACTAAC (((((....))))), the Tm in data set [1] worked out at 41.4 °C. In addition, the folding enthalpy in data set [2] is -15.7 kcal/mol.

GTTTATCGAAAGATGAAC (((.(((....))).))): the Tm in data set [1] amounted to 43.6 °C. The folding enthalpy in data set [2] was -31.2 kcal/mol.

For the sequence GTAGACGGAAACGTCTAC (((((((....))))))), the Tm in data set [1] turned out to be 61.3 °C. Also, the folding enthalpy in data set [2] is -50.1 kcal/mol.

For the sequence GTAGTTGGAAACAGTTAC (((..((....))..))), the Tm in data set [1] is 28.7 °C. Also, the folding enthalpy in data set [2] was -9.43 kcal/mol.

On to GTCCAGAAATGGAC (((((....))))), for which the Tm in data set [1] came out at 52.9 °C. The folding enthalpy in data set [2] was -24.8 kcal/mol.
